Published values gathered from unrelated publications.
Protocols differ between the studies behind these lines.
Target: Serine/threonine-protein kinase 17A (STK17A, Homo sapiens, UniProt Q9UEE5)
One construct used (Q9UEE5 1-414): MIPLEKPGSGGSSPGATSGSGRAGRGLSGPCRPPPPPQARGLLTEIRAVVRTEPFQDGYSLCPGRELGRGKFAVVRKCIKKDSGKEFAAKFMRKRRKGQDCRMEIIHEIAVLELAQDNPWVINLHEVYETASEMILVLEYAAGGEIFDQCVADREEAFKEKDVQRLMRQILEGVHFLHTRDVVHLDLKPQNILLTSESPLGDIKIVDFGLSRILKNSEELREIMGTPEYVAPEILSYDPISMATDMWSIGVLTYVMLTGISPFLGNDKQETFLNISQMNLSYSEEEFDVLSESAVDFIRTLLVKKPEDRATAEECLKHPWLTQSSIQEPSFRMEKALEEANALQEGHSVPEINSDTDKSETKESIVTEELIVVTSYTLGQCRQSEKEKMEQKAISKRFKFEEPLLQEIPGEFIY

| SMILES | read-out | action | method | tested at | endpoint | result |
| --- | --- | --- | --- | --- | --- | --- |
| Cc1cc(NC(=O)c2cccc3cc(-c4cccc5[nH]nc(N)c45)ccc23)ccc1F | enzyme activity | inhibitor | – | 0.1 µM | activity vs control | 81% |
| O=C1NC(=O)c2cc(Nc3ccc(F)cc3)c(Nc3ccc(F)cc3)cc21 | cell-free assay | – | – | 0.5 µM | remaining signal | 104% |
| CC(=O)c1c(NS(C)(=O)=O)c2cc(-c3ccc(Cl)cc3)c(-c3ccc(Cl)cc3Cl)nc2n(C)c1=O | cell-free assay | – | competition with immobilised ligand | 1 µM | remaining binding | 88% |
| CNC(=O)c1cc(Oc2ccc(NC(=O)Nc3ccc(Cl)c(C(F)(F)F)c3)cc2)ccn1 | cell-free assay | – | – | 10 µM | inhibition | 31% |
| NS(=O)(=O)c1ccc(CNc2nc(Nc3cccc(NC(=O)N4CCCC4)c3)ncc2C2CC2)cc1 | enzyme activity | inhibitor | radiometric | 1 µM | remaining activity | 79% |
| O=C(N[C@H]1CCCCC/C=C\C2C[C@@]2(C(=O)O)NC(=O)[C@@H]2C[C@@H](Oc3ccncc3)CN2C1=O)OC1CCCC1 (stereo partly shown) | binding | – | competition with immobilised ligand | 1 µM | remaining binding | 100% |
| NS(=O)(=O)c1ccc(CNc2ccnc(Nc3cccc(NC(=O)N4CCCC4)c3)n2)cc1 | enzyme activity | inhibitor | radiometric | 1 µM | remaining activity | 82% |
| Cc1c[nH]c2nccc(Oc3c(F)cc(Nc4cc(Cl)nc(N)n4)cc3F)c12 | cell-free assay | – | competition with immobilised ligand | 0.1 µM | remaining binding | 100% |
| Brc1cnc(Nc2cccc(CN3CCOCC3)c2)nc1NCCc1c[nH]cn1 | enzyme activity | inhibitor | radiometric | 1 µM | remaining activity | 8% |
| N#CCCc1ccc2c(c1)-c1[nH]c3ccc([N+](=O)[O-])cc3c1CC(=O)N2 | cell-free assay | – | – | 0.5 µM | remaining signal | 46.8% |
| CC(C)c1ccc(NC(=O)c2cccs2)c(-c2nc3ccccc3[nH]c2=O)c1 | enzyme activity | inhibitor | – | 1 µM | activity vs control | 91% |
| CN(C)C(=O)Cn1cc(-c2nc(C3(c4ccc(-c5cnc(N)nc5)cc4)CC3)no2)cn1 | cell-free assay | – | competition with immobilised ligand | 1 µM | remaining binding | 100% |
| Cc1nn(CC(F)(F)F)cc1Nc1ncc(C2CC2)c(NCCCNC(=O)C2CCC2)n1 | enzyme activity | inhibitor | radiometric | 1 µM | remaining activity | 25% |
| C#Cc1cccc(Nc2ncnc3cc(OCCOC)c(OCCOC)cc23)c1 | cell-free assay | – | – | 0.5 µM | remaining signal | 99.7% |
| N#CC1(c2ccccn2)CCN(Cc2cc(C(=O)N3CCCC3)c(=O)n3ccccc23)CC1 | cell-free assay | – | competition with immobilised ligand | 1 µM | remaining binding | 96% |
| O=C(Nc1cccc(Nc2ncc(Br)c(NCCc3cnc[nH]3)n2)c1)N1CCCC1 | enzyme activity | inhibitor | radiometric | 1 µM | remaining activity | 6% |
| O=C(O)[C@H]1[C@H](Cn2nnc3ccccc3c2=O)CC[C@@H]1C(=O)c1ccc(OCCC2CCOCC2)cc1 | cell-free assay | – | competition with immobilised ligand | 1 µM | remaining binding | 97% |
| Oc1cccc(-c2nc(N3CCOCC3)c3oc4ncccc4c3n2)c1 | cell-free assay | – | – | 0.5 µM | remaining signal | 93.8% |
| O=C(Nc1ccc(Oc2ccc(F)cc2)cc1)N1CCc2ncccc2[C@H]1c1ccc(F)cc1 | cell-free assay | – | competition with immobilised ligand | 1 µM | remaining binding | 86% |
| O=C(NCCCNc1nc(Nc2cccc(NC(=O)N3CCCC3)c2)ncc1I)c1cccs1 | enzyme activity | inhibitor | radiometric | 1 µM | remaining activity | 2% |
| Cc1ccc(NC(=O)c2ccc(C)c(C(F)(F)F)c2)cc1C#Cc1nn(C2CCC(O)CC2)c2ncnc(N)c12 (stereo not shown) | cell-free assay | – | – | 10 µM | remaining signal | 140% |
| Cc1nn(CC(F)(F)F)cc1Nc1nccc(NCCc2cnc[nH]2)n1 | enzyme activity | inhibitor | radiometric | 1 µM | remaining activity | 99% |
| Clc1ccc(Nc2nnc(Cc3ccncc3)c3ccccc23)cc1 | cell-free assay | – | – | 0.5 µM | remaining signal | 99.4% |
| Cc1ccc(Nc2nccc(N(C)c3ccc4c(C)n(C)nc4c3)n2)cc1S(N)(=O)=O | cell-free assay | – | – | 0.3 µM | inhibition | -6% |
| NS(=O)(=O)c1ccc(CNc2nc(Nc3cccc(NC(=O)N4CCCC4)c3)ncc2Br)cc1 | enzyme activity | inhibitor | radiometric | 1 µM | remaining activity | 41% |
